The target of one assay is Glutamate NMDA receptor. The assay can be described thus: Inhibition of N-methyl-D-aspartate glutamate receptor (NMDA receptor) from homogenized rat brain membrane, using [3H]-MK-801 as a radioligand. The procedure, abridged: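 Male Sprague-Dawley rat (200-300 g) cortical membranes, washed and preincubated 20 min at 23 °C in 5 mM Tris-HCl pH 7.4. Duplicate aliquots (ca. 0.75 mg protein) incubated 60 min at 23 °C with displacer plus [3H]-(+)-10 added as 100 µL of 50 nM stock. Filter-bound radioactivity counted by liquid scintillation; Ki reported.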

Assay [1] addresses Glutamate NMDA receptor (Rattus norvegicus) (UniProt P35439+Q00959+Q00960+Q00961+Q62645+Q8VHN2+Q9R1M7). The assay is described as follows: Antagonistic activity against N-methyl-D-aspartate glutamate receptor from rat cortical slice. In kind it is functional. Summed up:
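Greased-gap recording of NMDA-induced population depolarizations in rat cortical slices. An NMDA concentration-response curve was run, then repeated with antagonist present. Apparent Kb = antagonist concentration/(CR-1), with CR taken at the midpoint of the control curve. If the curve flattened, a lower antagonist concentration was tried. Failing that, the threshold concentration giving significant antagonism was used.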

A value given as a limit tells only on which side of the number the result lay.

What is called Ki is a dissociation constant, usually derived from enzyme kinetics or from competition with a known ligand. A higher Ki goes with lower affinity. The Kb is the equilibrium dissociation constant of an antagonist, usually derived from a functional assay. A high value points to lower antagonist affinity.

On Glutamate NMDA receptor, `OCC12NC(Cc3ccccc31)c1ccccc12` (stereo not drawn) returned an inhibition constant Ki of 0.35 µM. `CCCCc1ccc2c(c1)C1(C)NC(C2)c2ccccc21` (stereo not drawn) showed a Ki at Glutamate NMDA receptor of 1.25 µM.

With `CC12c3ccccc3CC(c3ccccc31)N2O` (stereo not drawn), the Ki on Glutamate NMDA receptor stood at 19 µM. The same compound gave a Kb in assay [1] of 45600 nM.

`CC12NC(Cc3ccccc31)c1ccc(Cl)cc12` (stereo in doubt; (-)-63) [listing 1 of 2 here] showed an inhibition constant (Ki) at Glutamate NMDA receptor of 0.3 µM. `CN1C2CCc3ccccc3C1c1ccccc12` (stereo not drawn): on Glutamate NMDA receptor, the Ki was 2.6 µM. The same measure, in the same setting: under `CC12NC(Cc3ccc(N=[N+]=[N-])cc31)c1ccccc12` (stereo not drawn) stands 0.14 µM. Same read-out and setting: under `CN1C2CCc3ccccc3C1(O)c1ccccc12` (stereo not drawn) stands greater than 100 µM. For the compound `OCC(O)[C@]12NC(Cc3ccccc31)c1ccccc12` (stereo partly drawn), affinity at Glutamate NMDA receptor was put at a Ki of 0.32 µM. `C[C@]12N[C@H](Cc3ccccc31)Cc1ccccc12` had a Ki at Glutamate NMDA receptor of 0.139 µM. The compound also registered a Kb in assay [1] of 310 nM. Take `CCCC12NC(Cc3ccccc31)c1ccccc12` (stereo not drawn): at Glutamate NMDA receptor, the affinity, expressed as Ki, was 8.6 µM. `FCCC12NC(Cc3ccccc31)c1ccccc12` (stereo not drawn): the Ki on Glutamate NMDA receptor came to 0.174 µM. Also, in assay [1], the antagonist dissociation constant (Kb) amounted to 230 nM. In turn, `CN1C2Cc3ccccc3C1(C)c1ccccc1C2` yielded a Ki on Glutamate NMDA receptor of 1.2 µM. Turning to `CC12NC(Cc3ccc(Cl)cc31)c1ccccc12` (stereo in doubt; 64) [listing 1 of 2 here], the antagonist equilibrium constant (Kb) in assay [1] turned out to be 67 nM. In turn, `CCC12NC(Cc3ccccc31)c1ccccc12` (stereo not drawn) returned an inhibition constant (Ki) on Glutamate NMDA receptor of 0.045 µM. Further, in assay [1], the Kb came to 590 nM. At Glutamate NMDA receptor, `OCCC12NC(Cc3ccccc31)c1ccccc12` (stereo not drawn) registered an inhibition constant Ki of 0.26 µM. On to `c1ccc2c(c1)CC1Cc3ccccc3C2N1`, for which the affinity on Glutamate NMDA receptor corresponds to a Ki of 5.1 µM. `CC12NC(c3ccccc31)[C@@H](O)c1ccccc12` (stereo in doubt; (+)120) returned an antagonist equilibrium constant (Kb) in assay [1] of 250 nM. The compound `O[C@@H]1c2ccccc2C2NC1c1ccccc12` (stereo partly drawn) displayed an inhibitory constant (Ki) on Glutamate NMDA receptor of 110 µM. Besides, the antagonist dissociation constant (Kb) in assay [1] was found to be 9600 nM. At Glutamate NMDA receptor, `COc1ccc2c(c1)C1(C)NC2Cc2ccccc21` (stereo in doubt; (-)-83) had a Ki of 0.102 µM. As for `CC12NC(Cc3ccc(Br)cc31)c1ccccc12` (single isomer, unassigned; (-)), the inhibition constant (Ki) at Glutamate NMDA receptor turned out to be 0.113 µM. At Glutamate NMDA receptor, `CC12NC(Cc3ccccc31)Cc1ccc(Cl)cc12` (stereo not drawn) had a Ki of 0.11 µM. This compound had a Kb in assay [1] of 680 nM. `CC12NC(Cc3ccccc31)c1ccc(Cl)cc12` (stereo in doubt; (-)-63) [listing 2 of 2 here] had a Kb in assay [1] of 560 nM.

As for `OC12NC(Cc3ccccc31)Cc1ccccc12`, affinity at Glutamate NMDA receptor was put at a Ki of 57 µM. Turning to `CC12NC(F)(Cc3ccccc31)c1ccccc12` (stereo not drawn), the inhibitory constant (Ki) at Glutamate NMDA receptor came to 0.93 µM.

The compound `CC12NC(Cc3ccc(Cl)cc31)c1ccccc12` (single isomer, unassigned; (-)) gave an antagonist dissociation constant (Kb) in assay [1] of 560 nM. On to `CC12NC(c3ccccc31)[C@@H](O)c1ccccc12` (single isomer, unassigned; (-)), for which, on Glutamate NMDA receptor, the Ki turned out to be 0.302 µM.

Turning to `CN1C2Cc3ccccc3C1(O)c1ccccc1C2`, the inhibition constant Ki at Glutamate NMDA receptor worked out at 290 µM. `CN1C2(C)Cc3ccccc3C1(C)c1ccccc12` (stereo not drawn): affinity at Glutamate NMDA receptor was put at a Ki of 0.71 µM. For `CC12NC(Cc3ccccc31)c1ccc(Cl)cc12` (stereo in doubt; 63) [listing 1 of 2 here], the affinity on Glutamate NMDA receptor corresponds to a Ki of 0.084 µM. `c1ccc2c(c1)CC1NC2c2ccccc21` (stereo not drawn) displayed a Ki at Glutamate NMDA receptor of 22.6 µM. `CN1C2Cc3ccccc3C1(C)c1ccccc12` (stereo not drawn) registered a Ki at Glutamate NMDA receptor of 0.61 µM.

The compound `COc1ccc2c(c1)C1(C)NC2Cc2ccccc21` (single isomer, unassigned; (+)) came in with a Ki at Glutamate NMDA receptor of 0.025 µM. On the same count and under the same terms, under `CCN1C2Cc3ccccc3C1c1ccccc12` (stereo not drawn) stands 24 µM; under `c1ccc2c(c1)CC1NC2(C2SCCCS2)c2ccccc21` (stereo not drawn), greater than 10 µM. With `CC12NC(Cc3ccccc31)c1ccc(Cl)cc12` (single isomer, unassigned; (+)) [listing 1 of 2 here], the antagonist dissociation constant (Kb) in assay [1] turned out to be 80 nM.

`CCOC(=O)CC12NC(Cc3ccccc31)c1ccccc12` (stereo not drawn) registered a Ki on Glutamate NMDA receptor of 0.55 µM. In the case of `NC(=O)CC12NC(Cl)(Cc3ccccc31)c1ccccc12` (stereo not drawn), the Ki at Glutamate NMDA receptor is greater than 90 µM. On Glutamate NMDA receptor, `c1ccc(SCC23NC(Cc4ccccc42)c2ccccc23)cc1` (stereo not drawn) had an inhibition constant Ki of 73 µM. For the compound `CCOC(=O)CC12NC(O)(Cc3ccccc31)c1ccccc12` (stereo not drawn), the inhibitory constant (Ki) at Glutamate NMDA receptor came out at 3.6 µM. On to `CN1C2(C)Cc3ccccc3C1(C)c1ccccc1C2`, for which the affinity on Glutamate NMDA receptor, expressed as Ki, was 8.7 µM. As for `CC12NC(Cc3ccccc31)c1cc(O)ccc12` (single isomer, unassigned; (-)), at Glutamate NMDA receptor, the inhibition constant (Ki) was 0.761 µM. Compound `CC12NC(Cc3ccccc31)c1ccc(Cl)cc12` (stereo in doubt; 63) [listing 2 of 2 here] yielded a Kb in assay [1] of 1660 nM. For the compound `CCC12c3ccccc3CC(Cc3ccccc31)N2C`, at Glutamate NMDA receptor, the affinity corresponds to a Ki of 2.04 µM. At Glutamate NMDA receptor, `ClCCC12NC(Cl)(Cc3ccccc31)c1ccccc12` (stereo not drawn) came in with an inhibition constant Ki of 53 µM.

The compound `CN1C2CCc3ccccc3C1(C)c1ccccc12` (stereo not drawn) returned a Ki on Glutamate NMDA receptor of 8.8 µM. As for `CC12NC(Cc3ccccc31)c1cc(O)ccc12` (stereo in doubt; (+)-106), in assay [1], the Kb was determined as 140 nM. Consider `CC12NC(Cc3ccc(Br)cc31)c1ccccc12` (single isomer, unassigned; (+)) [listing 1 of 2 here], for which the Kb in assay [1] came to 500 nM.

In turn, `CCOC(=O)C(O)[C@]12NC(Cc3ccccc31)c1ccccc12` (stereo partly drawn) yielded a Ki at Glutamate NMDA receptor of 0.39 µM. The compound `COc1ccc2c(c1)CC1NC2(C)c2ccccc21` (stereo not drawn) displayed an inhibitory constant (Ki) at Glutamate NMDA receptor of 0.61 µM.

At Glutamate NMDA receptor, `CC12NC(Cc3ccc(Br)cc31)c1ccccc12` (single isomer, unassigned; (+)) [listing 2 of 2 here] had a Ki of 0.006 µM. Turning to `CC12NC(c3ccccc31)[C@@H](O)c1ccccc12` (stereo in doubt; 120) [listing 1 of 2 here], in assay [1], the Kb is 280 nM. In turn, `O=C(O)CC12NC(O)(Cc3ccccc31)c1ccccc12` (stereo not drawn) displayed a Ki on Glutamate NMDA receptor of 280 µM. Still for that read-out and setting: to `CN1C2Cc3ccccc3C1c1ccccc12` (stereo not drawn) belongs 12 µM.

`CC12NC(Cc3ccc(Br)cc31)c1ccccc12` (stereo in doubt; 88) displayed an antagonist dissociation constant (Kb) in assay [1] of 900 nM. In turn, `COc1ccc2c(c1)C1(C)NC2Cc2ccccc21` (stereo in doubt; 83) yielded a Kb in assay [1] of 230 nM. The compound `CC12NC(Cc3ccccc31)c1cc(O)ccc12` (stereo in doubt; 106) [listing 1 of 2 here] had a Kb in assay [1] of 240 nM. `O=C(O)CC12NC(Cl)(Cc3ccccc31)c1ccccc12` (stereo not drawn): at Glutamate NMDA receptor, the Ki is greater than 4500 µM. At Glutamate NMDA receptor, `CC12NC(Cc3ccc(N)cc31)c1ccccc12` (stereo not drawn) came in with a Ki of 0.027 µM. Regarding `CC12NC(Cc3ccc(SC(F)(F)F)cc31)c1ccccc12` (stereo not drawn), the affinity on Glutamate NMDA receptor, expressed as Ki, was 17 µM. The compound `CN1C2Cc3ccccc3C1c1ccccc1C2` showed an inhibition constant Ki on Glutamate NMDA receptor of 57 µM.

The compound `COc1ccc2c(c1)C1(C)NC(C2)c2ccccc21` (stereo not drawn) yielded an inhibition constant Ki at Glutamate NMDA receptor of 0.046 µM. Same read-out and setting: under `OCCN1C2Cc3ccccc3C1c1ccccc12` (stereo not drawn) stands 71 µM. On to `CCOC(=O)CC12c3ccccc3CC(O)(c3ccccc31)N2O` (stereo not drawn), for which, on Glutamate NMDA receptor, the Ki was greater than 4500 µM. The same measure, in the same setting: under `OCCC12NC(Cl)(Cc3ccccc31)c1ccccc12` (stereo not drawn) stands 0.28 µM; under `CC12NC(Cc3ccccc31)c1ccc(Cl)cc12` (single isomer, unassigned; (+)) [listing 2 of 2 here], 0.006 µM. Take `[O-][S+](CC12NC(Cc3ccccc31)c1ccccc12)c1ccccc1` (stereo not drawn): the Ki on Glutamate NMDA receptor is greater than 160 µM.

At Glutamate NMDA receptor, `CC12NC(Cc3ccc(Cl)cc31)c1ccccc12` (stereo in doubt; 64) [listing 2 of 2 here] yielded a Ki of 0.011 µM.

Regarding `O=C(O)C(O)[C@]12NC(Cc3ccccc31)c1ccccc12` (stereo partly drawn), the inhibition constant Ki on Glutamate NMDA receptor is greater than 1000 µM. As for `CC12NC(c3ccccc31)[C@@H](O)c1ccccc12` (stereo in doubt; 120) [listing 2 of 2 here], the Ki at Glutamate NMDA receptor was 0.21 µM. For the compound `CC12NC(Cc3ccccc31)c1cc(O)ccc12` (stereo in doubt; 106) [listing 2 of 2 here], the affinity on Glutamate NMDA receptor corresponds to a Ki of 0.049 µM. In turn, `CC12NC(c3ccccc31)[C@H](O)c1ccccc12` (stereo partly drawn) had a Ki at Glutamate NMDA receptor of 2.7 µM. In the case of `NC(=O)CC12NC(O)(Cc3ccccc31)c1ccccc12` (stereo not drawn), the Ki on Glutamate NMDA receptor came out at 6.4 µM.

These data come from ChEMBL document CHEMBL1124702, “Synthesis and pharmacological evaluation of a series of dibenzo[a,d]cycloalkenimines as N-methyl-D-aspartate antagonists” (J Med Chem, 1990).
